Measurements taken from paper PMC6944740 (Alzheimer's & Dementia : Translational Research & Clinical …, 2019).

Assays:
[1] = test system: SN mice; assay: TUNEL assay of neuronal necrosis in brain; assay type: in vivo, Kunming mouse; settings: intracardiac weekly, versus untreated SN mice
Summary of the method: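 Senescent 25-month-old Kunming mice were picked by water maze, TUNEL and blood assays and given 200 μL of 20 μM peptide intracardially each time. Frozen brain sections sat 1 h in Na-HEPES, then 10 mM H2O2 and […]. After PBS wash and 0.1% Triton X-100, TUNEL mix ran 1 h at 37°C in the dark; some sections were DAB-stained. Bright/brown spots were scored necrotic.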

[2] = test system: SH-sy5y cells; assay: SH-sy5y cells in iron-rich medium: hydroxyl radical, iron and cell survival; assay type: cell-based, human; settings: 1.5 μM peptide; SEM and flow cytometry
[3] = Solubility of the oligomer; assay type: physicochemical; settings: dissolved in distilled water at 1 mg/mL
[4] = Isothermal titration calorimetry of FeCl3 with 5-YHEDA; settings: ITC, 200 μM 5-YHEDA, 1000 μM FeCl3, one-site binding model
[5] = 5-YHEDA immunohistochemical staining of brain slices after cardiac injection; assay type: in vivo, mouse; settings: mice, intracardiac injection
Summary of the method: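 Fixed brain slices were blocked in 0.1% BSA/PBS (w/v) for 1 h, then given anti-peptide mouse serum at 4°C overnight. The serum was raised in normal mice injected weekly with peptide plus incomplete Freund adjuvant (s.c. or i.p.) for 2 months. After washing, slices took HRP goat anti-mouse IgG for 2 h, then DAB development.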

[6] = test system: SN mice; assay type: in vivo, Kunming mouse; settings: 200 μL of 20 μM intracardiac weekly, versus untreated SN mice

**Q.** For YHEDAYHEDAYHEDAYHEDAYHEDA [5-YHEDA], which “neuronal necrosis in the SN brain (TUNEL)” value [1] is on record?
**A.** did not prevent neuronal damage

**Q.** And the “survival of SH-sy5y cells in iron-rich medium” value [2]?
**A.** many of the SH-sy5y cells cultured in iron-rich medium survived

**Q.** What about the solubility [3] of the same substance?
**A.** soluble

**Q.** And the “Gibbs energy lost after FeCl3 titration (ΔG)” value [4]?
**A.** 8973 kcal/mol

**Q.** What about the “entry into brain (anti-5-YHEDA immunohistochemical staining of brain slices)” value [5] of the same substance?
**A.** no staining was observed

**Q.** What about the “iron and radical levels in the brain (Fig. 5I)” value [6] of the same substance?
**A.** nearly the same as those in the untreated SN mice
